Reference: the RNAGym collection of RNA variant scans (doi:10.1126/science.aae0568)
This sample holds only a part of the variants without activity.

B1: tRNA (parent)
chain: GUUCCGUUGGCGUAAUGGUAACGCGUCUCCCUCCUAAGGAGAAGACUGCGGGUUCGAGUCCCGUACGGAACG

Variants of: B1
Experiment: yeast fitness relative to wild type (ratio to wild type); higher = fitter; tRNA-Arg(CCU), competitive growth, 37 C, YPD
How it was run: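 For this measurement, the tRNA-Arg(CCU) gene was varied by chemical synthesis at a 3% per-site mutation rate across 69 sites, and each variant was placed at the native genomic locus in Saccharomyces cerevisiae. The pooled strains went through a 24-hour competition in YPD at 37°C in six parallel replicates, with amplicons from start and end populations read by 100-nucleotide paired-end sequencing. Darwinian fitness relative to wild type followed from the change in each genotype's frequency. Genotypes needed ≥ 100 starting reads, and estimates < 0.5 were set to 0.5.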

Going from GUUCCGUUGGCGUAAUGGUAACGCGUCUCCCUCCUAAGGAGAAGACUGAGGGUUCGAGUCCCGUACGAAACG [C49A G68A] to GUUCCGUUGGCGUAAUGGUAACGCGUCUCCCUCCUAAGGAGAAGACUGAGGGUUCGAGUCCCGUACGUAACG [C49A G68U], the yeast fitness rises from 0.64 to 0.723.

Compared with GUUCCGUUGGCGUAAUGGUAACGCGUCUCCCUCCUAAGGAGAAGACUGAGGGUUCGAGUCCCGUACGCAACG [C49A G68C], GUUCCGUUGGCGUAAUGGUAACGCGUCUCCCUCCUAAGGAGAAGACUGAGGGUUCGUGUCCCGUACGGACCG [C49A A57U A70C] is lower in yeast fitness: 0.578 for the first, 0.518 for the second.

Compared with GUUCCGUUGGCGUAAUGGUAACGCGUCUCCCUCCUAAGGAGAAGACUUCGGGUUCGAGUCCCGUACGGAACG [G48U], GUUCCGUUGGCGUAAUGGUAACGCGUCUCCCUCCUAAGGAGAAGACUCCGGGUUCGAGUCCCGUACGAAACG [G48C G68A] is lower in yeast fitness: 1.03 for the first, 0.846 for the second.

Going from GUUCCGUUGGCGUAAUGGUAACGCGUCUCCCUCCUAAGGAGAAGACUGAGGGUUCGAGUCCCUCACGGAACG [C49A G63U U64C] to GUUCCGUUGGCGUAAUGGUAACGCGUCUCCCUCCUAAGGAGAAGACUGAAGGUUCGAGUCCUGUACGGAACG [C49A G50A C62U], the yeast fitness rises from at most 0.5 to 0.637.

First: GUUCCGUUGGCGUAAUGGUAACGCGUCUCCCUCCUAAGGAGAAGACUGAGGGUUCGAGUACCGUACGGACCG [C49A C60A A70C]
Second: GUUCCGUUGGCGUAAUGGUAACGCGUCUCCCUCCUAAGGAGAAGACUGAGGGUUCGAGUCCCGUACGGAACG [C49A]
The yeast fitness of the first is lower: at most 0.5 for the first, 0.759 for the second.

First: GUUCCGUUGGCGUAAUGGUAACGCGUCUCCCUCCUAAGGAGAAGACUGGGGGUUCGAGUCCCGUACGGAACG [C49G]
Second: GUUCCGUUGGCGUAAUGGUAACGCGUCUCCCUCCUAAGGAGAAGACUCCGGGUUCGAGACCCGUAUGGAACG [G48C U59A C66U]
The yeast fitness of the first is higher: 0.99 for the first, 0.679 for the second.

Compared with GUUCCGUUGGCGUAAUGGUAACGCGUCUCCCUCCUAAGGAGAAGACUGGGGGUUCGAGUCUCGUACGGAACG [C49G C61U], GUUCCGUUGGCGUAAUGGUAACGCGUCUCCCUCCUAAGGAGAAGACUGGGGGUUCGAGUCACGUACGGAACG [C49G C61A] is higher in yeast fitness: 0.719 for the first, 0.808 for the second.

Going from GUUCCGUUGGCGUAAUGGUAACGCGUCUCCCUCCUAAGGAGAAGACUCCGGGAUCGAGUCUCGUACGGAACG [G48C U53A C61U] to GUUCCGUUGGCGUAAUGGUAACGCGUCUCCCUCCUAAGGAGAAGACUGGGGGUUCGAGUCCCGUAAUGAACG [C49G C66A G67U], the yeast fitness falls from 0.517 to at most 0.5.

Compared with GUUCCGUUGGCGUAAUGGUAACGCGUCUCCCUCCUAAGGAGAAGACUCCGGCUUCGAGUCCGGUACGGAACG [G48C G52C C62G], GUUCCGUUGGCGUAAUGGUAACGCGUCUCCCUCCUAAGGAGAAGACUCCGAGUUCGAGUCCCGUACGGAACG [G48C G51A] is higher in yeast fitness: at most 0.5 for the first, 0.849 for the second.

Compared with GUUCCGUUGGCGUAAUGGUAACGCGUCUCCCUCCUAAGGAGAAGACUGGGGGUUUGAGUCCCGUACGGAACG [C49G C55U], GUUCCGUUGGCGUAAUGGUAACGCGUCUCCCUCCUAAGGAGAAGACUCCCGGUUCGAGUCCCGUACGGAACG [G48C G50C] is lower in yeast fitness: 0.692 for the first, 0.68 for the second.

Compared with GUUCCGUUGGCGUAAUGGUAACGCGUCUCCCUCCUAAGGAGAAGACUGAGGGUUCGAGUGCCGUACGGAUCG [C49A C60G A70U], GUUCCGUUGGCGUAAUGGUAACGCGUCUCCCUCCUAAGGAGAAGACUGAGGGUUCGAGUCCCGUGCGGAACG [C49A A65G] is higher in yeast fitness: at most 0.5 for the first, 0.625 for the second.

Compared with GUUCCGUUGGCGUAAUGGUAACGCGUCUCCCUCCUAAGGAGAAGACUGAGGGUUCGAGUCCCGUUCGGAACG [C49A A65U], GUUCCGUUGGCGUAAUGGUAACGCGUCUCCCUCCUAAGGAGAAGACUGGGGGUUCGUGUCCCGUACGGAACG [C49G A57U] is lower in yeast fitness: 0.962 for the first, 0.792 for the second.

Going from GUUCCGUUGGCGUAAUGGUAACGCGUCUCCCUCCUAAGGAGAAGACUGGGGGUUCGCGUCCCGUACGGAACG [C49G A57C] to GUUCCGUUGGCGUAAUGGUAACGCGUCUCCCUCCUAAGGAGAAGACUGGGGGUUCGGGUCCCGUACGGAACG [C49G A57G], the yeast fitness rises from 0.656 to 0.719.

Compared with GUUCCGUUGGCGUAAUGGUAACGCGUCUCCCUCCUAAGGAGAAGACUCCGGGUUCGAGUGCCGUACGGAACG [G48C C60G], GUUCCGUUGGCGUAAUGGUAACGCGUCUCCCUCCUAAGGAGAAGACUGGGGGUUCGAGUCCCGUGCGGAACG [C49G A65G] is higher in yeast fitness: 0.719 for the first, 0.957 for the second.

Compared with GUUCCGUUGGCGUAAUGGUAACGCGUCUCCCUCCUAAGGAGAAGACUGGGGGUUCGAGUCCCGUUCGGAACG [C49G A65U], GUUCCGUUGGCGUAAUGGUAACGCGUCUCCCUCCUAAGGAGAAGACUGAGGGUUCGGGUCCCGUACGGAACG [C49A A57G] is higher in yeast fitness: 0.748 for the first, 0.835 for the second.

Going from GUUCCGUUGGCGUAAUGGUAACGCGUCUCCCUCCUAAGGAGAAGACUGAGGGUUCGCGUCCCGUACGGAACG [C49A A57C] to GUUCCGUUGGCGUAAUGGUAACGCGUCUCCCUCCUAAGGAGAAGACUGAGGGUUCGAGUCCCGUAUGGAACG [C49A C66U], the yeast fitness rises from 0.573 to 0.641.

Compared with GUUCCGUUGGCGUAAUGGUAACGCGUCUCCCUCCUAAGGAGAAGACUCCGGGUUCGAGUCCCGUACUGCACG [G48C G67U A69C], GUUCCGUUGGCGUAAUGGUAACGCGUCUCCCUCCUAAGGAGAAGACUCCGGGUUCGAGUCCCGCACCGAACG [G48C U64C G67C] is lower in yeast fitness: 0.507 for the first, at most 0.5 for the second.

Compared with GUUCCGUUGGCGUAAUGGUAACGCGUCUCCCUCCUAAGGAGAAGACUGAUGGUUCGAGUCCUGUACGGAACG [C49A G50U C62U], GUUCCGUUGGCGUAAUGGUAACGCGUCUCCCUCCUAAGGAGAAGACUCCGGGUUCGAGUCGCGUACGGAACG [G48C C61G] is higher in yeast fitness: at most 0.5 for the first, 0.629 for the second.

Variant GUUCCGUUGGCGUAAUGGUAACGCGUCUCCCUCCUAAGGAGAAGACUGGGGGUUCGGGUCUCGUACGGAACG [C49G A57G C61U] has a yeast fitness of 0.584.
